*1 amine or outer side, *2 acyl side, *3 side chain or, on linkers, in order; H or OH if unused. Where a SMILES comes first, the peptide text is derived from it. [ ]: non-standard residue; d: D form. The star is where a group is joined. ξ: configuration not given here. LeuΨ(ξCHOHCH2)Val = CC(C)C[C@H](N[*:1])C(O)C[C@H](C(=O)[*:2])C(C)C; Boc = CC(C)(C)OC(=O)*; Piv = CC(C)(C)C(=O)*
Legend:
[1] = target: T1, Renin (Homo sapiens, UniProt P00797); experiment: In vitro inhibition of purified Human kidney renin (250 pg/mL) incubated with angiotensinogen at pH 7.2
T1 sequence (P00797 whole entry): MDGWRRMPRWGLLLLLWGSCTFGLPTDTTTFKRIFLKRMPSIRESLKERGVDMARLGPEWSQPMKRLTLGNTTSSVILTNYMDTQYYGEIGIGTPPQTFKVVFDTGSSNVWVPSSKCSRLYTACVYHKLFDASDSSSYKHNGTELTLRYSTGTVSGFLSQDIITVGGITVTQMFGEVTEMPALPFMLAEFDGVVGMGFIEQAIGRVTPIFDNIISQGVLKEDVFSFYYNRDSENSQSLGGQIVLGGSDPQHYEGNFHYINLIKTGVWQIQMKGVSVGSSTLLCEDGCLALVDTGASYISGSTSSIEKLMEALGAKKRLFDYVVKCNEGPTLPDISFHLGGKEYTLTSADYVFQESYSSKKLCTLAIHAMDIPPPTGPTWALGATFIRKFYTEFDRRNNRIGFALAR
Method in brief: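 Purified human kidney renin at 250 pg/mL, incubated at 37 °C with human angiotensinogen at pH 7.2.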

[2] = target: T2, Cathepsin D (Bos taurus, UniProt P80209); experiment: In vitro inhibition of bovine cathepsin D
T2 sequence (P80209 whole entry): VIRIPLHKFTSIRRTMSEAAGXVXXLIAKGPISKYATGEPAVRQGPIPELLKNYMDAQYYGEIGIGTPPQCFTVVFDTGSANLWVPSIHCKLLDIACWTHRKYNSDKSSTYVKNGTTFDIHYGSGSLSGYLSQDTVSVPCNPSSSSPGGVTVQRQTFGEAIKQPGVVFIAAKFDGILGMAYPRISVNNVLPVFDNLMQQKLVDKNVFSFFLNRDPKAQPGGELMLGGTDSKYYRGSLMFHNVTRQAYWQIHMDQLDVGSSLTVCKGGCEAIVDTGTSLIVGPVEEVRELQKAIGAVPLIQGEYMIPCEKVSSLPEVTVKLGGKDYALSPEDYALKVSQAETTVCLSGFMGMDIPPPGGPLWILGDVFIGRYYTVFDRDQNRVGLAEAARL

[3] = tested on: Monkey; experiment: Reduction of blood pressure measured 60 min after administration of compound(dose 10mg/kg, po); assay type: functional
Method in brief: (§1)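 Salt-depleted marmosets given a single intravenous or oral dose. Blood pressure change recorded in mmHg at 30, 60 and 120 min after dosing.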

[4] = tested on: Monkey; experiment: Reduction of blood pressure measured 60 min after administration of compound(dose 1 mg/kg, iv); assay type: functional; method in brief: as §1
[5] = tested on: Monkey; experiment: Reduction of blood pressure measured 60 min after administration of compound(dose 1 mg/kg, p.o.); assay type: functional; settings: route oral; method in brief: as §1
[6] = tested on: Monkey; experiment: Reduction of blood pressure measured 60 min after administration of compound(dose 3 mg/kg, po); assay type: functional; method in brief: as §1
[7] = tested on: Monkey; experiment: Reduction of blood pressure measured 120 min after administration of compound(dose 0.1 mg/kg, iv); assay type: functional; method in brief: as §1
[8] = tested on: Monkey; experiment: Reduction of blood pressure measured 120 min after administration of compound(dose 10 mg/kg, po); assay type: functional; method in brief: as §1
[9] = tested on: Monkey; experiment: Reduction of blood pressure measured 120 min after administration of compound(dose 1 mg/kg, iv); assay type: functional; method in brief: as §1
[10] = tested on: Monkey; experiment: Reduction of blood pressure measured 120 min after administration of compound(dose 1 mg/kg, p.o.); assay type: functional; settings: route oral; method in brief: as §1
[11] = tested on: Monkey; experiment: Reduction of blood pressure measured 120 min after administration of compound(dose 3 mg/kg, po); assay type: functional; method in brief: as §1
[12] = tested on: Monkey; experiment: Reduction of blood pressure measured 30 min after administration of compound(dose 0.1 mg/kg, iv); assay type: functional; method in brief: as §1
[13] = tested on: Monkey; experiment: Reduction of blood pressure measured 30 min after administration of compound(dose 10mg/kg, po); assay type: functional; method in brief: as §1
[14] = tested on: Monkey; experiment: Reduction of blood pressure measured 30 min after administration of compound(dose 1 mg/kg, iv); assay type: functional; method in brief: as §1
[15] = tested on: Monkey; experiment: Reduction of blood pressure measured 30 min after administration of compound(dose 1 mg/kg, p.o.); assay type: functional; settings: route oral; method in brief: as §1
[16] = tested on: Monkey; experiment: Reduction of blood pressure measured 30 min after administration of compound(dose 3mg/kg, po); assay type: functional; method in brief: as §1
[17] = tested on: Monkey; experiment: Reduction of blood pressure measured 60 min after administration of compound(dose 0.1 mg/kg, iv); assay type: functional; method in brief: as §1

Q: Which IC50 [1] does the source give for CCCCNC(=O)[C@@H](CC(O)[C@H](CC1CCCCC1)NC(=O)[C@H](Cc1cnc[nH]1)NC(=O)C(Cc1ccccc1)CP(=O)(OCC)OCC)C(C)C (stereo not given in full) here?
A: 4 nM

Q: Which IC50 [1] does the source give for CCCCNC(=O)[C@@H](CC(O)[C@H](CC1CCCCC1)NC(=O)[C@H](Cc1c[nH]cn1)NC(=O)C(CC(=O)C(C)(C)C)Cc1ccccc1)C(C)C (stereo not given in full) here?
A: 6 nM

Q: For CCCCNC(=O)[C@@H](CC(O)[C@H](CC(C)C)NC(=O)[C@H](Cc1cnc[nH]1)NC(=O)C(C)(OC(=O)C(C)(C)C)c1ccccc1)C(C)C (stereo not given in full), which IC50 [1] is on record?
A: 20 nM

Q: For CCCCNC(=O)[C@@H](CC(O)[C@H](CC1CCCCC1)NC(=O)[C@H](Cc1c[nH]cn1)NC(=O)[C@H](Cc1ccccc1)C[S+]([O-])C(C)(C)C)C(C)C (stereo not given in full), which IC50 [1] is on record?
A: 2 nM

Q: How did the IC50 [1] turn out when CCCCNC(=O)[C@@H](CC(O)[C@H](CC1CCCCC1)NC(=O)[C@H](Cc1cnc[nH]1)NC(=O)[C@@H](CSC(C)(C)C)Cc1ccccc1)C(C)C (stereo not given in full) was run?
A: 4 nM

Q: CC[C@H](C)[C@H](NC(=O)[C@@H](CC(O)[C@H](CC(C)C)NC(=O)[C@H](Cc1cnc[nH]1)NC(=O)C(C)(OC(=O)C(C)(C)C)c1ccccc1)C(C)C)C(=O)N[C@@H](Cc1cnc[nH]1)C(N)=O (stereo not given in full) was tested. Which IC50 [1] did it give?
A: 20 nM

Q: Which IC50 [1] does the source give for CCCCNC(=O)[C@@H](CC(O)[C@H](CC1CCCCC1)NC(=O)[C@H](Cc1c[nH]cn1)NC(=O)C(C)(OC(=O)C(C)(C)C)c1ccccc1)C(C)C (stereo not given in full) here?
A: 7 nM

Q: How did the IC50 [1] turn out when CC[C@H](C)[C@H](NC(=O)[C@@H](CC(O)[C@H](CC(C)C)NC(=O)[C@H](Cc1cnc[nH]1)NC(=O)[C@H](Cc1ccccc1)NC(=O)OC(C)(C)C)C(C)C)C(=O)N[C@@H](Cc1cnc[nH]1)C(N)=O (stereo not given in full) (Boc-FH[LeuΨ(ξCHOHCH2)Val]IH-NH2) was run?
A: 15 nM

Q: For CC[C@H](C)[C@H](NC(=O)[C@@H](CC(O)[C@H](CC(C)C)NC(=O)[C@H](Cc1c[nH]cn1)NC(=O)[C@H](Cc1ccccc1)NC(=O)C(C)(C)C)C(C)C)C(=O)N[C@@H](Cc1c[nH]cn1)C(N)=O (stereo not given in full) (Piv-FH[LeuΨ(ξCHOHCH2)Val]IH-NH2), which IC50 [1] is on record?
A: 20 nM

Q: What does the source list for CCCCNC(=O)[C@@H](CC(O)[C@H](CC1CCCCC1)NC(=O)[C@H](Cc1c[nH]cn1)NC(=O)C(Cc1ccccc1)CS(=O)(=O)C(C)(C)C)C(C)C (stereo in doubt; 8i)?
A: IC50 [2]: 3200 nM; Delta blood pressure [3]: -23 mmHg; Delta blood pressure [4]: -13 mmHg; Delta blood pressure [5]: -5 mmHg; Delta blood pressure [6]: -10 mmHg; Delta blood pressure [7]: -1 mmHg; Delta blood pressure [8]: -23 mmHg; Delta blood pressure [9]: -12 mmHg; Delta blood pressure [10]: -6 mmHg; Delta blood pressure [11]: -8 mmHg; Delta blood pressure [12]: -13 mmHg; Delta blood pressure [13]: -18 mmHg; Delta blood pressure [14]: -17 mmHg; Delta blood pressure [15]: 0 mmHg; Delta blood pressure [16]: -6 mmHg; Delta blood pressure [17]: -5 mmHg
